Test results reported in ChEMBL document CHEMBL1687892, “Potent agonists of the protease activated receptor 2 (PAR2)” (J Med Chem, 2011).
Active and inactive are the calls of the source. No cut-off for these calls is given here.

How the values were obtained:
Assay type in all cases: functional, cell-based
[1] = target: Proteinase-activated receptor 2 (Homo sapiens) (UniProt P55085); test: Agonist activity at human PAR2 expressed in human HeLa cells assessed as increase in intracellular calcium levels at 5 uM by fura-2-AM dye based digital imaging microscopy
Proteinase-activated receptor 2 (Homo sapiens), sequence (P55085 whole entry): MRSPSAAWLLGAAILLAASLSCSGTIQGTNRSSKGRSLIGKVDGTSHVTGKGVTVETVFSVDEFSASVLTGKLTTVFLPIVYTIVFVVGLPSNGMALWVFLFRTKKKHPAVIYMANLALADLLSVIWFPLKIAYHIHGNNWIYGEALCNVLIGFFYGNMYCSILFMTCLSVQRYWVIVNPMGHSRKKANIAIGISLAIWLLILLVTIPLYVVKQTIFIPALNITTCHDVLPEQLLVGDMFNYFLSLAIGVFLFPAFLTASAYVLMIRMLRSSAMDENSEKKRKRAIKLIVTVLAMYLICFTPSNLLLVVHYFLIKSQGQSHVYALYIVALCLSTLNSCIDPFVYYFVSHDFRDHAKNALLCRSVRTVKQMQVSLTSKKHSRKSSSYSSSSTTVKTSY

[2] = target: Proteinase-activated receptor 2 (Homo sapiens) (UniProt P55085); test: Agonist activity at human PAR2 expressed in rat kNRK cells assessed as increase in intracellular calcium levels at 5 uM by fura-2-AM dye based digital imaging microscopy
Summary of the method: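 Cells transfected with human PAR2 (HeLa-PAR2 or kNRK-PAR2) were compared with low-expressing or plasmid-control cells of the same line. Cells were grown on matrix-coated coverslips and loaded with fura-2. 5 μM agonist was added, and mean [Ca2+]i of all cells in the field (~90) was imaged every 0.6 s, ± SEM.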

[3] = target: Proteinase-activated receptor 2 (Homo sapiens) (UniProt P55085); test: Agonist activity at PAR2 in human 16HBE14o cells assessed as activated cells at 100 uM by intracellular calcium mobilization fura-2-AM assay
Summary of the method: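 16HBE14o- cells were grown 5–7 days on matrix-coated coverslips, loaded with fura-2, and imaged by digital microscopy over 3 min (80–100 cells). A cell counted as activated if [Ca2+]i rose to ≥200 nM from a resting 50–75 nM, scored as % of cells. Doses ran from 100 μM down to 250 nM. EC50 came from % responding. Mean ± SEM, N ≥ 2 at 100 μM, N ≥ 4 otherwise.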

[4] = target: Proteinase-activated receptor 2 (Homo sapiens) (UniProt P55085); test: Agonist activity at PAR2 in human 16HBE14o cells assessed as activated cells at […] by intracellular calcium mobilization fura-2-AM assay
[5] = target: Proteinase-activated receptor 2 (Homo sapiens) (UniProt P55085); test: Agonist activity at PAR2 in human 16HBE14o cells assessed as increase in intracellular calcium levels at […] by in vitro physiological response assay

SMILES | Activity [1] | Activity [2] | Activity [3] | Activity [4] | Activity [5]
CC[C@H](C)[C@H](NC(=O)[C@H](CC(C)C)NC(=O)c1csc(N)n1)C(=O)NCC(=O)N[C@@H](CCCNC(=N)N)C(=O)N[C@@H](CC(C)C)C(N)=O | Active | Active |  |  | 
CC[C@H](C)[C@H](NC(=O)[C@H](CC(C)C)NC(=O)c1cccnc1N)C(=O)NCC(=O)N[C@@H](CCCNC(=N)N)C(=O)N[C@@H](CC(C)C)C(N)=O |  |  | Active | inactive | inactive
CC[C@H](C)[C@H](NC(=O)[C@H](CC(C)C)NC(=O)c1ccnc(N)c1)C(=O)NCC(=O)N[C@@H](CCCNC(=N)N)C(=O)N[C@@H](CC(C)C)C(N)=O |  |  | Active | inactive | inactive
CC[C@H](C)[C@H](NC(=O)[C@H](CC(C)C)NC(=O)CC#N)C(=O)NCC(=O)N[C@@H](CCCNC(=N)N)C(=O)N[C@@H](CC(C)C)C(N)=O |  |  | Active | inactive | 
CC[C@H](C)[C@H](NC(=O)[C@H](CC(C)C)NC(=O)c1cccc2[nH]ccc12)C(=O)NCC(=O)N[C@@H](CCCNC(=N)N)C(=O)N[C@@H](CC(C)C)C(N)=O |  |  | 0% |  | 
CC[C@H](C)[C@H](NC(=O)[C@H](CC(C)C)NC(=O)c1nc(N)n[nH]1)C(=O)NCC(=O)N[C@@H](CCCNC(=N)N)C(=O)N[C@@H](CC(C)C)C(N)=O |  |  | Active | inactive | inactive
CC[C@H](C)[C@H](NC(=O)[C@H](CC(C)C)NC(=O)c1ccc(N)nc1)C(=O)NCC(=O)N[C@@H](CCCNC(=N)N)C(=O)N[C@@H](CC(C)C)C(N)=O | Active | Active |  |  | 
CC[C@H](C)[C@H](NC(=O)[C@H](CC(C)C)NC(=O)c1ccc(S(N)(=O)=O)cc1)C(=O)NCC(=O)N[C@@H](CCCNC(=N)N)C(=O)N[C@@H](CC(C)C)C(N)=O |  |  | Active | inactive | 
CC[C@H](C)[C@H](NC(=O)[C@H](CC(C)C)NC(=O)CCN1CCCCC1)C(=O)NCC(=O)N[C@@H](CCCNC(=N)N)C(=O)N[C@@H](CC(C)C)C(N)=O |  |  | 0% |  | 
CC[C@H](C)[C@H](NC(=O)[C@H](CC(C)C)NC(=O)Cc1c[nH]c2ccccc12)C(=O)NCC(=O)N[C@@H](CCCNC(=N)N)C(=O)N[C@@H](CC(C)C)C(N)=O |  |  | 0% |  | 
CC[C@H](C)[C@H](NC(=O)[C@H](CC(C)C)NC(=O)c1cccnc1O)C(=O)NCC(=O)N[C@@H](CCCNC(=N)N)C(=O)N[C@@H](CC(C)C)C(N)=O |  |  | 0% |  | 
CC[C@H](C)[C@H](NC(=O)[C@H](CC(C)C)NC(=O)c1cnccn1)C(=O)NCC(=O)N[C@@H](CCCNC(=N)N)C(=O)N[C@@H](CC(C)C)C(N)=O |  |  | Active | inactive | 
CC[C@H](C)[C@H](NC(=O)[C@H](CC(C)C)NC(=O)COCC(=O)O)C(=O)NCC(=O)N[C@@H](CCCNC(=N)N)C(=O)N[C@@H](CC(C)C)C(N)=O |  |  | 0% |  | 
